# From ChEMBL document CHEMBL4371061, “Identification of novel triazole inhibitors of Wnt/β-catenin signaling based on the Niclosamide chemotype” (Bioorg Med Chem Lett, 2019)
# Calls of active or inactive are those of the source. The rule behind the calls is not given here.
# Test system: SW480
# Test: Inhibition of Wnt/beta-catenin signaling pathway in human SW480 cells cytosol lysate harboring APC mutation assessed as reduction in Axin2 protein expression at 5 uM after 18 hrs by Western blot analysis relative to control
# Assay type: subcellular
# Details: not given
# How it was run: (§1)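 Cells were treated with 5 μM compound in DMSO, or DMSO alone, for 18 h. Cytosolic fraction and whole-cell lysate were immunoblotted for target proteins with β-actin as loading control. Band levels were normalized to β-actin and expressed as percent of the DMSO-treated control.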
row,Compound,inhibition [%]
1,O=[N+]([O-])c1ccc(-c2nnc(-c3cc(Cl)ccc3O)[nH]2)cc1,44
2,Oc1ccc(Cl)cc1-c1nnc(-c2ccc(C(F)(F)F)cc2)[nH]1,58

# More lines, now with the values ahead:
row,inhibition [%],Compound
1,47,O=[N+]([O-])c1ccc(-c2nnc(-c3cc(Cl)ccc3O)[nH]2)c(Cl)c1
2,29,O=C(Nc1ccc([N+](=O)[O-])cc1Cl)c1cc(Cl)ccc1O [NICLOSAMIDE]

# Species on record: Homo sapiens
# Test: Inhibition of Wnt/beta-catenin signaling pathway in human HCT116 cells cytosol lysate harboring beta-catenin mutation assessed as reduction in beta-catenin protein expression at 5 to 10 uM after 18 hrs by Western blot analysis
# Assay type: subcellular
# Details: not given
row,inhibition,Compound
1,Active,Oc1ccc(Cl)cc1-c1nnc(-c2ccccc2)[nH]1

# Test system: SW480
# Test: Inhibition of Wnt/beta-catenin signaling pathway in human SW480 whole cell lysate harboring APC mutation assessed as reduction in c-Myc protein expression at 5 uM after 18 hrs by Western blot analysis relative to control
# Assay type: subcellular
# Details: not given
# How it was run: as §1
row,Compound,inhibition [%]
1,O=[N+]([O-])c1ccc(-c2nnc(-c3cc(Cl)ccc3O)[nH]2)cc1,2
2,Oc1ccc(Cl)cc1-c1nnc(-c2ccc(C(F)(F)F)cc2)[nH]1,2

# Next, values leading:
row,inhibition [%],Compound
1,4,O=[N+]([O-])c1ccc(-c2nnc(-c3cc(Cl)ccc3O)[nH]2)c(Cl)c1
2,3,O=C(Nc1ccc([N+](=O)[O-])cc1Cl)c1cc(Cl)ccc1O [NICLOSAMIDE]

# Test system: SW480
# Test: Inhibition of Wnt/beta-catenin signaling pathway in human SW480 cells cytosol lysate harboring APC mutation assessed as reduction in beta-catenin protein expression at 5 uM after 18 hrs by Western blot analysis relative to control
# Assay type: subcellular
# Details: not given
# How it was run: as §1
row,Compound,inhibition [%]
1,O=[N+]([O-])c1ccc(-c2nnc(-c3cc(Cl)ccc3O)[nH]2)cc1,67
2,Oc1ccc(Cl)cc1-c1nnc(-c2ccc(C(F)(F)F)cc2)[nH]1,72

# Further lines, results first:
row,inhibition [%],Compound
1,69,O=[N+]([O-])c1ccc(-c2nnc(-c3cc(Cl)ccc3O)[nH]2)c(Cl)c1
2,74,O=C(Nc1ccc([N+](=O)[O-])cc1Cl)c1cc(Cl)ccc1O [NICLOSAMIDE]

# Test system: SW480
# Test: Inhibition of Wnt/beta-catenin signaling pathway in human SW480 whole cell lysate harboring APC mutation assessed as reduction in cyclin D1 protein expression at 5 uM after 18 hrs by Western blot analysis relative to control
# Assay type: subcellular
# Details: not given
# How it was run: as §1
row,Compound,inhibition [%]
1,O=[N+]([O-])c1ccc(-c2nnc(-c3cc(Cl)ccc3O)[nH]2)cc1,70
2,Oc1ccc(Cl)cc1-c1nnc(-c2ccc(C(F)(F)F)cc2)[nH]1,76

# The remaining lines, values ahead:
row,inhibition [%],Compound
1,57,O=[N+]([O-])c1ccc(-c2nnc(-c3cc(Cl)ccc3O)[nH]2)c(Cl)c1
2,45,O=C(Nc1ccc([N+](=O)[O-])cc1Cl)c1cc(Cl)ccc1O [NICLOSAMIDE]

# Species on record: Homo sapiens
# Test: Inhibition of Wnt/beta-catenin signaling pathway in human HCT116 whole cell lysate harboring beta-catenin mutation assessed as reduction in c-Myc protein expression at 5 uM after 18 hrs by Western blot analysis relative to control
# Assay type: subcellular
# Details: not given
# How it was run: as §1
row,Compound,inhibition [%]
1,O=[N+]([O-])c1ccc(-c2nnc(-c3cc(Cl)ccc3O)[nH]2)cc1,2
2,Oc1ccc(Cl)cc1-c1nnc(-c2ccc(C(F)(F)F)cc2)[nH]1,3

# The remaining lines, values ahead:
row,inhibition [%],Compound
1,3,O=[N+]([O-])c1ccc(-c2nnc(-c3cc(Cl)ccc3O)[nH]2)c(Cl)c1
2,1,O=C(Nc1ccc([N+](=O)[O-])cc1Cl)c1cc(Cl)ccc1O [NICLOSAMIDE]

# Test system: HEK293
# Test: Inhibition of Wnt3A-stimulated Wnt/beta-catenin pathway in HEK293 cells transfected with p8xTOPFlash, Renilla luciferase plasmid pRL-TK and pLKO.1 assessed as residual activity at 10 uM after 8 hrs by Dual topflash luciferase reporter gene assay relative to control
# Assay type: cell-based
# Details: Homo sapiens
# How it was run: (§2)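 HEK293 cells stably carrying a TOPFlash luciferase reporter and a Renilla luciferase control were stimulated with Wnt3A-conditioned medium and given DMSO or compound (0.04–10 μM) for 8 h. Wnt3A plus DMSO was set as 100%. IC50 was fit from mean ± SEM, n 3. Percent inhibition at the two highest concentrations was given when no full curve was obtained.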
row,Compound,Activity [%]
1,O=C(NC(=O)c1cc(Cl)ccc1O)c1ccc([N+](=O)[O-])cc1,153

# Species on record: Homo sapiens
# Test: Inhibition of Wnt/beta-catenin signaling pathway in human HCT116 cells cytosol lysate harboring beta-catenin mutation assessed as reduction in Axin2 protein expression at 5 to 10 uM after 18 hrs by Western blot analysis
# Assay type: subcellular
# Details: not given
row,inhibition,Compound
1,Active,Oc1ccc(Cl)cc1-c1nnc(-c2ccccc2)[nH]1

# Species on record: Homo sapiens
# Test: Inhibition of Wnt/beta-catenin signaling pathway in human HCT116 cells cytosol lysate harboring beta-catenin mutation assessed as reduction in beta-catenin protein expression at 5 uM after 18 hrs by Western blot analysis relative to control
# Assay type: subcellular
# Details: not given
# How it was run: as §1
row,Compound,inhibition [%]
1,O=[N+]([O-])c1ccc(-c2nnc(-c3cc(Cl)ccc3O)[nH]2)cc1,59
2,Oc1ccc(Cl)cc1-c1nnc(-c2ccc(C(F)(F)F)cc2)[nH]1,6

# Further lines, results first:
row,inhibition [%],Compound
1,34,O=[N+]([O-])c1ccc(-c2nnc(-c3cc(Cl)ccc3O)[nH]2)c(Cl)c1
2,46,O=C(Nc1ccc([N+](=O)[O-])cc1Cl)c1cc(Cl)ccc1O [NICLOSAMIDE]

# Species on record: Homo sapiens
# Test: Inhibition of Wnt/beta-catenin signaling pathway in human HCT116 whole cell lysate harboring beta-catenin mutation assessed as reduction in cyclin D1 protein expression at 5 uM after 18 hrs by Western blot analysis relative to control
# Assay type: subcellular
# Details: not given
# How it was run: as §1
row,Compound,inhibition [%]
1,O=[N+]([O-])c1ccc(-c2nnc(-c3cc(Cl)ccc3O)[nH]2)cc1,20
2,Oc1ccc(Cl)cc1-c1nnc(-c2ccc(C(F)(F)F)cc2)[nH]1,17

# Now from value to compound:
row,inhibition [%],Compound
1,22,O=[N+]([O-])c1ccc(-c2nnc(-c3cc(Cl)ccc3O)[nH]2)c(Cl)c1
2,28,O=C(Nc1ccc([N+](=O)[O-])cc1Cl)c1cc(Cl)ccc1O [NICLOSAMIDE]

# Test system: HEK293
# Test: Inhibition of Wnt3A-stimulated Wnt/beta-catenin pathway in HEK293 cells transfected with p8xTOPFlash, Renilla luciferase plasmid pRL-TK and pLKO.1 at 10 uM after 8 hrs by Dual topflash luciferase reporter gene assay relative to control
# Assay type: cell-based
# Details: Homo sapiens
# How it was run: as §2
row,Compound,inhibition [%]
1,O=C(NCc1ccc([N+](=O)[O-])cc1)c1cc(Cl)ccc1O,43
2,COc1ccc(-c2nnc(-c3cc(Cl)ccc3O)[nH]2)cc1,60

# Test system: HEK293
# Test: Inhibition of Wnt3A-stimulated Wnt/beta-catenin pathway in HEK293 cells transfected with p8xTOPFlash, Renilla luciferase plasmid pRL-TK and pLKO.1 at 5 uM after 8 hrs by Dual topflash luciferase reporter gene assay relative to control
# Assay type: cell-based
# Details: Homo sapiens
# How it was run: as §2
row,Compound,inhibition [%]
1,O=C(NCc1ccc([N+](=O)[O-])cc1)c1cc(Cl)ccc1O,3
2,COc1ccc(-c2nnc(-c3cc(Cl)ccc3O)[nH]2)cc1,14

# Species on record: Homo sapiens
# Test: Inhibition of Wnt/beta-catenin signaling pathway in human HCT116 cells cytosol lysate harboring beta-catenin mutation assessed as reduction in Axin2 protein expression at 5 uM after 18 hrs by Western blot analysis relative to control
# Assay type: subcellular
# Details: not given
# How it was run: as §1
row,Compound,inhibition [%]
1,O=[N+]([O-])c1ccc(-c2nnc(-c3cc(Cl)ccc3O)[nH]2)cc1,75
2,Oc1ccc(Cl)cc1-c1nnc(-c2ccc(C(F)(F)F)cc2)[nH]1,68

# Further lines, results first:
row,inhibition [%],Compound
1,68,O=[N+]([O-])c1ccc(-c2nnc(-c3cc(Cl)ccc3O)[nH]2)c(Cl)c1
2,35,O=C(Nc1ccc([N+](=O)[O-])cc1Cl)c1cc(Cl)ccc1O [NICLOSAMIDE]

# Species on record: Homo sapiens
# Test: Inhibition of Wnt/beta-catenin signaling pathway in human HCT116 whole cell lysate harboring beta-catenin mutation assessed as reduction in survivin protein expression at 5 to 10 uM after 18 hrs by Western blot analysis
# Assay type: subcellular
# Details: not given
row,Compound,inhibition
1,Oc1ccc(Cl)cc1-c1nnc(-c2ccccc2)[nH]1,Active

# Species on record: Homo sapiens
# Test: Inhibition of Wnt/beta-catenin signaling pathway in human HCT116 whole cell lysate harboring beta-catenin mutation assessed as reduction in survivin protein expression at 5 to 10 uM after 18 hrs by Western blot analysis
# Details: not given
row,Compound,inhibition
1,Oc1ccc(Cl)cc1-c1nnc(-c2ccccc2)[nH]1,Active

# Test system: SW480
# Test: Inhibition of Wnt/beta-catenin signaling pathway in human SW480 whole cell lysate harboring APC mutation assessed as reduction in survivin protein expression at 5 uM after 18 hrs by Western blot analysis relative to control
# Assay type: subcellular
# Details: not given
# How it was run: as §1
row,Compound,inhibition [%]
1,O=[N+]([O-])c1ccc(-c2nnc(-c3cc(Cl)ccc3O)[nH]2)c(Cl)c1,43
2,O=[N+]([O-])c1ccc(-c2nnc(-c3cc(Cl)ccc3O)[nH]2)cc1,38
3,O=C(Nc1ccc([N+](=O)[O-])cc1Cl)c1cc(Cl)ccc1O [NICLOSAMIDE],41
4,Oc1ccc(Cl)cc1-c1nnc(-c2ccc(C(F)(F)F)cc2)[nH]1,56

# Molecular target: Frizzled-1 (Homo sapiens) (UniProt Q9UP38)
# Test: Induction of GFP-tagged Fzd1 (unknown origin) internalization expressed in human U2OS cells at 12.5 after 6 hrs by confocal microscopic method relative to control
# Assay type: cell-based
# Details: not given
# How it was run: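 U2OS cells stably expressing Frizzled1-GFP were exposed to compound for 6 h, fixed and imaged by confocal microscopy. Punctate was scored visually against DMSO control: similar to control = 0, trace = 1, moderate = 3, strong = 5.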
# Frizzled-1 (Homo sapiens), sequence (Q9UP38 70-647 limits assumed): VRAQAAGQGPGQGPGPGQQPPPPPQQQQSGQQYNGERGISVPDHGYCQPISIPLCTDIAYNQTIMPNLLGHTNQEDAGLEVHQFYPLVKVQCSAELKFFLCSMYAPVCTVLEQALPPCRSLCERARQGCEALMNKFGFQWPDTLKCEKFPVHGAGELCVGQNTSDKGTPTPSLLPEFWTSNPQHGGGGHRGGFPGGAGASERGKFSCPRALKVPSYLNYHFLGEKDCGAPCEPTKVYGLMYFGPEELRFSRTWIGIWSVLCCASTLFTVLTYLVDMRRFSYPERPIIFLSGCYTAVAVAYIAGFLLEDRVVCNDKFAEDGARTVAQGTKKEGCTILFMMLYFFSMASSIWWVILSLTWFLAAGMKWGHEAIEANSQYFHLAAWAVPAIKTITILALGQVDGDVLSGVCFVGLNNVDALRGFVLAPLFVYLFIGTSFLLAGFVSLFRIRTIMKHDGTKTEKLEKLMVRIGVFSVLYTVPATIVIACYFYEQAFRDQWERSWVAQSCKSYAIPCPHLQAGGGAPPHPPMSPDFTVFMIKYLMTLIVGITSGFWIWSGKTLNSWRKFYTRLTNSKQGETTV
row,Compound,score
1,O=C(NC(=O)c1cc(Cl)ccc1O)c1ccc([N+](=O)[O-])cc1,0
2,O=C(NCc1ccc([N+](=O)[O-])cc1)c1cc(Cl)ccc1O,0
3,COc1ccc(-c2nnc(-c3cc(Cl)ccc3O)[nH]2)cc1,0
4,O=[N+]([O-])c1ccc(-c2nnc(-c3cc(Cl)ccc3O)[nH]2)cc1,4
5,Oc1ccc(Cl)cc1-c1nnc(-c2ccc(F)cc2)[nH]1,1
6,Oc1ccc(Cl)cc1-c1nnc(-c2ccc(C(F)(F)F)cc2)[nH]1,2

# Second part, the compound after the results:
row,score,Compound
1,5,O=[N+]([O-])c1ccc(-c2nnc(-c3cc(Cl)ccc3O)[nH]2)c(Cl)c1
2,0,Oc1ccc(Cl)cc1-c1nnc(-c2ccccc2)[nH]1
3,5,O=C(Nc1ccc([N+](=O)[O-])cc1Cl)c1cc(Cl)ccc1O [NICLOSAMIDE]

# Test system: not listed separately
# Test: Inhibition of Wnt3A-stimulated Wnt/beta-catenin pathway in HEK293 cells transfected with p8xTOPFlash, Renilla luciferase plasmid pRL-TK and pLKO.1 after 8 hrs by Dual topflash luciferase reporter gene assay
# Assay type: cell-based
# Details: Homo sapiens, HEK293, 8 h
# How it was run: as §2
row,Compound,IC50 [nM]
1,O=[N+]([O-])c1ccc(-c2nnc(-c3cc(Cl)ccc3O)[nH]2)cc1,1410
2,Oc1ccc(Cl)cc1-c1nnc(-c2ccc(F)cc2)[nH]1,1910
3,Oc1ccc(Cl)cc1-c1nnc(-c2ccc(C(F)(F)F)cc2)[nH]1,2880

# The next lines start with the values.
row,IC50 [nM],Compound
1,1840,O=[N+]([O-])c1ccc(-c2nnc(-c3cc(Cl)ccc3O)[nH]2)c(Cl)c1
2,4020,Oc1ccc(Cl)cc1-c1nnc(-c2ccccc2)[nH]1
3,340,O=C(Nc1ccc([N+](=O)[O-])cc1Cl)c1cc(Cl)ccc1O [NICLOSAMIDE]

# Species on record: Homo sapiens
# Test: Inhibition of Wnt/beta-catenin signaling pathway in human HCT116 whole cell lysate harboring beta-catenin mutation assessed as reduction in survivin protein expression at 5 uM after 18 hrs by Western blot analysis relative to control
# Assay type: subcellular
# Details: not given
# How it was run: as §1
row,Compound,inhibition [%]
1,O=[N+]([O-])c1ccc(-c2nnc(-c3cc(Cl)ccc3O)[nH]2)c(Cl)c1,38
2,O=[N+]([O-])c1ccc(-c2nnc(-c3cc(Cl)ccc3O)[nH]2)cc1,38
3,O=C(Nc1ccc([N+](=O)[O-])cc1Cl)c1cc(Cl)ccc1O [NICLOSAMIDE],44
4,Oc1ccc(Cl)cc1-c1nnc(-c2ccc(C(F)(F)F)cc2)[nH]1,44

# Species on record: Homo sapiens
# Test: Inhibition of Wnt/beta-catenin signaling pathway in human HCT116 whole cell lysate harboring beta-catenin mutation assessed as reduction in c-Myc protein expression at 5 to 10 uM after 18 hrs by Western blot analysis
# Assay type: subcellular
# Details: not given
row,inhibition,Compound
1,Active,Oc1ccc(Cl)cc1-c1nnc(-c2ccccc2)[nH]1
